This is an account of results in ChEMBL document CHEMBL1128566, “Inhibition of human neutrophil elastase. 3. An orally active enol acetate prodrug” (J Med Chem, 1995).

For orientation: half-life means the time in which the quantity being followed falls by half. Low readings indicate rapid decline, high ones slow decline. Broadly, the Ki is the equilibrium dissociation constant of an inhibitor or competing ligand from its target. As a reminder, the ED50 is the dose at which the effect has come halfway, by size or by number of responders. A high value points to weaker potency.

Tested on in the first data set: not listed separately
As to the kind of experiment: Half-life for the conversion of compound to ketone, was examined by 19F NMR spectroscopy in USP-simulated intestinal fluid, at 37 degree Centigrade. It counts as ADME. An outline of the steps:
(§1)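 Simulated intestinal fluid at pH 7.5, held at 37 or 50 °C. Half-life taken for conversion of enol acetate to the corresponding ketone.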
Take `CC(=O)O/C(=C(/NC(=O)[C@@H]1CCCN1C(=O)[C@@H](NC(=O)c1ccc(C(=O)N2CCOCC2)cc1)C(C)C)C(C)C)C(F)(F)F`: the half-life is 2.9 h.

Consider `CC(=O)O/C(=C(\NC(=O)[C@@H]1CCCN1C(=O)[C@@H](NC(=O)c1ccc(C(=O)N2CCOCC2)cc1)C(C)C)C(C)C)C(F)(F)C(F)(F)F`, for which the half-life was 6.6 h.

On to `CC(=O)O/C(=C(/NC(=O)[C@@H]1CCCN1C(=O)[C@@H](NC(=O)c1ccc(C(=O)N2CCOCC2)cc1)C(C)C)C(C)C)C(F)(F)C(F)(F)F`, for which the half-life was 7.3 h.

Tested on in a further data set: not listed separately
As to the kind of experiment: Half-life for the conversion of compound to ketone, was examined by 19F NMR spectroscopy in USP-simulated intestinal fluid, at 50 degree Centigrade. Type of data set: ADME. The method, boiled down:
as §1
In turn, `CC(=O)O/C(=C(/NC(=O)[C@@H]1CCCN1C(=O)[C@@H](NC(=O)c1ccc(C(=O)N2CCOCC2)cc1)C(C)C)C(C)C)C(F)(F)C(F)(F)F` had a half-life of 3.1 h.

`CC(=O)O/C(=C(/NC(=O)[C@@H]1CCCN1C(=O)[C@@H](NC(=O)c1ccc(C(=O)NS(=O)(=O)c2ccc(Cl)cc2)cc1)C(C)C)C(C)C)C(F)(F)F` had a half-life of 1.2 h.

Tested on in another data set: not listed separately
As to the kind of experiment: Half-life for the conversion of compound to ketone, was examined by 19F NMR spectroscopy in human blood plasma, at 37 degree Centigrade. Type of data set: ADME, tissue-based. An outline of the steps:
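Human blood plasma incubated at 37 °C. Half-life measured for conversion of enol acetate to the corresponding ketone.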
For `CC(=O)O/C(=C(/NC(=O)[C@@H]1CCCN1C(=O)[C@@H](NC(=O)c1ccc(C(=O)N2CCOCC2)cc1)C(C)C)C(C)C)C(F)(F)F`, the half-life was 0.25 h.

The compound `CC(=O)O/C(=C(\NC(=O)[C@@H]1CCCN1C(=O)[C@@H](NC(=O)c1ccc(C(=O)N2CCOCC2)cc1)C(C)C)C(C)C)C(F)(F)C(F)(F)F` displayed a half-life of 0.667 h.

`CC(=O)O/C(=C(/NC(=O)[C@@H]1CCCN1C(=O)[C@@H](NC(=O)c1ccc(C(=O)N2CCOCC2)cc1)C(C)C)C(C)C)C(F)(F)C(F)(F)F`: the half-life came out at 0.417 h.

As to `CC(=O)O/C(=C(/NC(=O)[C@@H]1CCCN1C(=O)[C@@H](NC(=O)c1ccc(C(=O)NS(=O)(=O)c2ccc(Cl)cc2)cc1)C(C)C)C(C)C)C(F)(F)F`, the half-life worked out at 0.167 h.

Another data set has as its target T1, Neutrophil elastase (Homo sapiens, UniProt P08246).
T1 sequence (P08246 whole entry): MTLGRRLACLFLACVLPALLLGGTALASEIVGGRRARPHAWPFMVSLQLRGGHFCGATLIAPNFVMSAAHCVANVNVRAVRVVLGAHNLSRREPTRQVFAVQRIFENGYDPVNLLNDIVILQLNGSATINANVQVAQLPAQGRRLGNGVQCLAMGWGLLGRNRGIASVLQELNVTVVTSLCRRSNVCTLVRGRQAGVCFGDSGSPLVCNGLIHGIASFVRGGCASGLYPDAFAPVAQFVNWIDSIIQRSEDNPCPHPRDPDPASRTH
In words: Binding affinity for purified Human neutrophil elastase was determined in the presence of pig liver esterase, in vitro. The method, boiled down:
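Partially purified HNE assayed with 12.5 units porcine liver esterase added, at a fixed inhibitor level (66 nM, 100 nM, 133 nM or 1.67 μM, depending on compound). Time course followed; Ki taken from the final rate after the enol acetate was fully hydrolysed. Controls: elastase plus substrate, with or without esterase.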
As for `CC(=O)O/C(=C(/NC(=O)[C@@H]1CCCN1C(=O)[C@@H](NC(=O)c1ccc(C(=O)N2CCOCC2)cc1)C(C)C)C(C)C)C(F)(F)F`, the Ki worked out at 0.016 µM.

On to `CC(=O)O/C(=C(/NC(=O)[C@@H]1CCCN1C(=O)[C@@H](NC(=O)c1ccc(C(=O)N2CCOCC2)cc1)C(C)C)C(C)C)C(F)(F)C(F)(F)F`, for which the Ki was 0.025 µM.

Consider `CC(C)C(=O)O/C(=C(/NC(=O)[C@@H]1CCCN1C(=O)[C@@H](NC(=O)c1ccc(C(=O)N2CCOCC2)cc1)C(C)C)C(C)C)C(F)(F)C(F)(F)F`, for which the Ki came to 0.025 µM.

As for `CCC(=O)O/C(=C(/NC(=O)[C@@H]1CCCN1C(=O)[C@@H](NC(=O)c1ccc(C(=O)N2CCOCC2)cc1)C(C)C)C(C)C)C(F)(F)C(F)(F)F`, the Ki was determined as 0.025 µM.

With `CC(=O)O/C(=C(/NC(=O)[C@@H]1CCCN1C(=O)[C@@H](NC(=O)c1ccc(C(=O)NS(=O)(=O)c2ccc(Cl)cc2)cc1)C(C)C)C(C)C)C(F)(F)F`, the Ki was determined as 0.003 µM.

With `CC(=O)O/C(=C(/NC(=O)[C@@H]1CCCN1C(=O)[C@@H](NC(=O)N1CCOCC1)C(C)C)C(C)C)C(F)(F)F`, the Ki turned out to be 0.15 µM.

The target of the next data set is T1, Neutrophil elastase. As to the kind of experiment: Binding affinity for purified Human neutrophil elastase was determined in vitro.
In turn, `CC(C)[C@H](NC(=O)c1ccc(C(=O)N2CCOCC2)cc1)C(=O)N1CCC[C@H]1C(=O)NCC(=O)C(F)(F)C(F)(F)F` displayed an inhibitory constant (Ki) of 150 µM.

The compound `CC(=O)O/C(=C(/NC(=O)[C@@H]1CCCN1C(=O)[C@@H](NC(=O)c1ccc(C(=O)N2CCOCC2)cc1)C(C)C)C(C)C)C(F)(F)C(F)(F)F` yielded a Ki of over 2 µM.

`CC(C)[C@H](NC(=O)OC(C)(C)C)C(=O)N1CCC[C@H]1C(=O)NC(C)(C)C(=O)C(F)(F)C(F)(F)F` showed a Ki of over 50 µM.

For `CC(C)=C(NC(=O)[C@@H]1CCCN1C(=O)[C@@H](NC(=O)c1ccc(C(=O)N2CCOCC2)cc1)C(C)C)C(=O)C(F)(F)C(F)(F)F`, the Ki was 8 µM.

In turn, `CC(=O)O/C(=C(/NC(=O)[C@@H]1CCCN1C(=O)[C@@H](NC(=O)c1ccc(C(=O)NS(=O)(=O)c2ccc(Cl)cc2)cc1)C(C)C)C(C)C)C(F)(F)F` had a Ki of 0.32 µM.

`CC(=O)O/C(=C(/NC(=O)[C@@H]1CCCN1C(=O)[C@@H](NC(=O)N1CCOCC1)C(C)C)C(C)C)C(F)(F)F` came in with an inhibition constant (Ki) of 6.3 µM.

For the next data set, the system named is Cricetinae gen. sp. In words: Ability to inhibit HNE-induced pulmonary hemorrhage, was examined in vivo in hamsters, after administering the compound orally 30 min prior to intratracheal instillation of 25 microg of HNE. Type of data set: functional. The method, boiled down: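 Hamsters dosed po at various doses 30 min before intratracheal HNE (25 μg). Killed 1 h later; trachea cannulated and lavaged three times with saline (0.04 mL/g). Hemorrhage measured as BAL hemoglobin by spectrophotometry. One-way ANOVA with Dunnett's test against vehicle-treated animals (p ≤ 0.05). ED50 extrapolated from dose-response curves.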
Compound `CC(=O)O/C(=C(/NC(=O)[C@@H]1CCCN1C(=O)[C@@H](NC(=O)c1ccc(C(=O)N2CCOCC2)cc1)C(C)C)C(C)C)C(F)(F)F` had an ED50 of over 75 mg/kg.

As to `CC(=O)O/C(=C(/NC(=O)[C@@H]1CCCN1C(=O)[C@@H](NC(=O)c1ccc(C(=O)N2CCOCC2)cc1)C(C)C)C(C)C)C(F)(F)C(F)(F)F`, the 50% effect level (ED50) was put at a dose of 9 mg/kg.

Consider `CC(=O)O/C(=C(/NC(=O)[C@@H]1CCCN1C(=O)[C@@H](NC(=O)c1ccc(C(=O)NS(=O)(=O)c2ccc(Cl)cc2)cc1)C(C)C)C(C)C)C(F)(F)F`, for which the ED50 is over 50 mg/kg.

`CC(C)C(NC(=O)[C@@H]1CCCN1C(=O)[C@@H](NC(=O)c1ccc(C(=O)N2CCOCC2)cc1)C(C)C)C(=O)C(F)(F)F` (some centres not stated) had an ED50 of over 50 mg/kg.

As for `CC(C)C(NC(=O)[C@@H]1CCCN1C(=O)[C@@H](NC(=O)c1ccc(C(=O)N2CCOCC2)cc1)C(C)C)C(=O)C(F)(F)C(F)(F)F` (some centres not stated), the ED50 is 15 mg/kg.

Tested on in another data set: not listed separately
In words: Half-life for the conversion of compound to ketone, was examined by 19F NMR spectroscopy in USP-simulated gastric fluid, at 50 degree Centigrade. Type of data set: ADME. An outline of the steps:
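Simulated gastric fluid at pH 1.2 and 50 °C, followed for up to 12 h. Conversion of enol acetate to the parent ketone tracked to give a half-life.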
`CC(=O)O/C(=C(/NC(=O)[C@@H]1CCCN1C(=O)[C@@H](NC(=O)c1ccc(C(=O)N2CCOCC2)cc1)C(C)C)C(C)C)C(F)(F)F`: the half-life was 41 h.
